Source: ChEMBL document CHEMBL3525945, “Metabolic switching of BILR 355 in the presence of ritonavir. II. Uncovering novel contributions by gut bacteria and aldehyde oxidase” (Drug Metab Dispos, 2012)

Key:
[1] = Drug metabolism in human liver S9 fraction assessed as BILR355 formation at 10 uM by LC-MS/MS analysis in absence of NADPH; format: ADME; conditions: s9, 10 µM
Summary of the method: (§1)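 BILR 402 (10 μM final) was incubated with human liver S9 or cytosol (1 mg/mL protein) in 0.05 M potassium phosphate pH 7.4 at 37 °C. Runs were done with or without 2.5 mM NADPH. Samples at 10, 20, 30 and 60 min were quenched in nevirapine/acetonitrile, filtered and analysed by LC-MS/MS; duplicate.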

[2] = test system: Liver cytosol; test: Drug metabolism in human liver cytosol assessed as BILR355 formation at 10 uM by LC-MS/MS analysis; format: ADME, tissue-based; summary of the method: as §1
[3] = molecular target: T1, Cytochrome P450 3A4 (Homo sapiens, UniProt P08684); test: Activity at recombinant CYP3A4 (unknown origin) expressed in baculovirus-infected insect cells assessed as enzyme-mediated drug depletion at 1 to 10 uM by LC-MS/MS analysis in presence of NADPH; format: ADME; conditions: TDE = time-dependent effect
T1 sequence (P08684 whole entry): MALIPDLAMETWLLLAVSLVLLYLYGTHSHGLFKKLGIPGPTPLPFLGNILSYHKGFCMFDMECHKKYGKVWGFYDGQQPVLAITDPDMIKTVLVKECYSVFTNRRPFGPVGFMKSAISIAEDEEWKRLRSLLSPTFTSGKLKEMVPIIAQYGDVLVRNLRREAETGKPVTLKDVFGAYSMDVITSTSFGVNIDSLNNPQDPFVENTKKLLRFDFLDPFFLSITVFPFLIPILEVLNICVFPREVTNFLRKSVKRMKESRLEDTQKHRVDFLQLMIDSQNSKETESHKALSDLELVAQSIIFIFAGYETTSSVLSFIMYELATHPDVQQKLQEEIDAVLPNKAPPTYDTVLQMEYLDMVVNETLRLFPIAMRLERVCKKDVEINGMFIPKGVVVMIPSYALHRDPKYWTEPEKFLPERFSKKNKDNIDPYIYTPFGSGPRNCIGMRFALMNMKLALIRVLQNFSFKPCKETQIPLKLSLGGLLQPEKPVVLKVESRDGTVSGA
Summary of the method: (§2)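 BILR 402 (1 or 10 μM) with baculovirus/insect-cell recombinant CYPs, levels scaled to average liver content (1A2 2, 2A6 1, 2B6 0.1, 2C9 1.5, 2C19 1.5, 2D6 0.3, 3A4 5 pmol/mL). Buffer 0.1 M potassium phosphate, 5 mM MgCl2, pH 7.4; 2.5 mM NADPH; 37 °C. Non-transfected insect microsomes served as controls. Aliquots taken 0.5–30 min and acetonitrile-quenched; depletion measured by LC-MS/MS with isotope-labelled internal standard.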

[4] = molecular target: T2, Cytochrome P450 2B6 (Homo sapiens, UniProt P20813); test: Activity at recombinant CYP2B6 (unknown origin) expressed in baculovirus-infected insect cells assessed as enzyme-mediated drug depletion at 1 to 10 uM by LC-MS/MS analysis in presence of NADPH; format: ADME; summary of the method: as §2
T2 sequence (P20813 whole entry): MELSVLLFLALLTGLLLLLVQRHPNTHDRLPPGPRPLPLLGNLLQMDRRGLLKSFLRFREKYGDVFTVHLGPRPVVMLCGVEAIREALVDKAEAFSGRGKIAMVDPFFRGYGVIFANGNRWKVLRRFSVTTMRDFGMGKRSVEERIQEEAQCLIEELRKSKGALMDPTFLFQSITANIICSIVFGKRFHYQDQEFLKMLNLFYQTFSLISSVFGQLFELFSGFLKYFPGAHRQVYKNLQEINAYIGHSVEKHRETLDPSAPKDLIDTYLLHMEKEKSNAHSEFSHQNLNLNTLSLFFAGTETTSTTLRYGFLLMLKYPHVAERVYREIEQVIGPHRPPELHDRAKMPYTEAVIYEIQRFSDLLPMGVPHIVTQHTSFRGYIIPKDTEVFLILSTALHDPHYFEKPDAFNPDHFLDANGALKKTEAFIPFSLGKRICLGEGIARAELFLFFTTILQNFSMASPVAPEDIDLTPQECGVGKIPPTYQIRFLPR

[5] = molecular target: T1, Cytochrome P450 3A4; test: Activity at recombinant CYP3A4 (unknown origin) expressed in baculovirus-infected insect cells assessed as enzyme-mediated drug depletion by measuring compound level at 1 uM after 4 mins by LC-MS/MS analysis in presence of NADPH; format: ADME
Summary of the method: (§3)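 rCYP3A4 (5 pmol/mL) incubated with BILR 402 at 1 or 10 μM in 0.1 M potassium phosphate/5 mM MgCl2, pH 7.4, with NADPH at 37 °C. Remaining BILR 402 and BILR 355 formed were read at 4 min by LC-MS/MS against a labelled internal standard.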

[6] = molecular target: T1, Cytochrome P450 3A4; test: Activity at recombinant CYP3A4 (unknown origin) expressed in baculovirus-infected insect cells assessed as enzyme-mediated drug depletion by measuring compound level at 10 uM after 4 mins by LC-MS/MS analysis in presence of NADPH; format: ADME; summary of the method: as §3
[7] = molecular target: T3, Aldehyde oxidase (Homo sapiens, UniProt Q06278); test: Activity at human recombinant AO expressed in Escherichia coli cells assessed as enzyme-mediated BILR516 metabolite formation at 5 uM by LC-MS/MS analysis; format: ADME
T3 sequence (Q06278 whole entry): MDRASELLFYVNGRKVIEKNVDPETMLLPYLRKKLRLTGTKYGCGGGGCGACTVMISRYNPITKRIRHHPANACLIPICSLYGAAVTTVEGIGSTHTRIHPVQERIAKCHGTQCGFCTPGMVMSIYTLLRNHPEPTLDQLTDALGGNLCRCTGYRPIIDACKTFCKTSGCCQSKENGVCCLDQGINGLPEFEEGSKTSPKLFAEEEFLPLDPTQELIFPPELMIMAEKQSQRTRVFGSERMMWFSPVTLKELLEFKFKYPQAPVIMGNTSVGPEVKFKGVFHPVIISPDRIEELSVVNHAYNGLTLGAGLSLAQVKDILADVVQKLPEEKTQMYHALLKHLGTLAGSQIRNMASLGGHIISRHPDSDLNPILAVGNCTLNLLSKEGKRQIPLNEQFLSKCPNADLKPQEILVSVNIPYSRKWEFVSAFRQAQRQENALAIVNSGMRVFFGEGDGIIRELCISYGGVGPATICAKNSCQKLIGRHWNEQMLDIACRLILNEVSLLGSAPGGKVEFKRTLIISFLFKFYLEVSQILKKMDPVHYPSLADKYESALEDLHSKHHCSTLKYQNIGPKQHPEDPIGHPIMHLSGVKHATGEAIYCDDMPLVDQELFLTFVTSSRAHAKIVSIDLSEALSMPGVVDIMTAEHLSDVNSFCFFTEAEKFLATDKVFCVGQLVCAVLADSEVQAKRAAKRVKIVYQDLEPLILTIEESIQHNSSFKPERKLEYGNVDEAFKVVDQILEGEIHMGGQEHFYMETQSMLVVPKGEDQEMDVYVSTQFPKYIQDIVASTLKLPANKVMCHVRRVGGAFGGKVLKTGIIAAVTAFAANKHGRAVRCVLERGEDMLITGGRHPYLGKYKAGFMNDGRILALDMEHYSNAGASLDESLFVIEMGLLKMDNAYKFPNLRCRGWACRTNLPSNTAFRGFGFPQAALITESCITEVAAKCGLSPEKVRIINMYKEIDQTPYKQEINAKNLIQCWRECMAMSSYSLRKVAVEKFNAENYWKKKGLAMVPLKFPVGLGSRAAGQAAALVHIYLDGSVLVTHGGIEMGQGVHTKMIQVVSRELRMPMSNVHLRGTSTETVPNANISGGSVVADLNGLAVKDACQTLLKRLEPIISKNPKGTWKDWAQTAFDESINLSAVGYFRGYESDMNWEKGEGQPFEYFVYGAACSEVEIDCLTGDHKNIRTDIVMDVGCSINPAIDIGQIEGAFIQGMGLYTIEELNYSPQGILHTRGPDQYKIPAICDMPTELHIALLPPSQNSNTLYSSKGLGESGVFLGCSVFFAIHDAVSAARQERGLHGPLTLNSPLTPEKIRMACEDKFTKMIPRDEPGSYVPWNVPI
Summary of the method: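 BILR 402 (5 μM final) incubated with cytosolic extract of E. coli expressing human AO, or control E. coli cytosol lacking AO, 0.1 mg/mL protein, 0.05 M potassium phosphate pH 7.4, 37 °C.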

Drug metabolism [1]: metabolite_not_detected
Drug metabolism [2]: metabolite_not_detected
Drug metabolism [3]: tde
Drug metabolism [4]: metabolite_not_detected
Drug metabolism [5]: 0.25 µM
Drug metabolism [6]: 5 µM
Drug metabolism [7]: metabolite_detected
SMILES: CCN1c2ncc(CCOc3ccnc4ccccc34)cc2C(=O)N(C)c2cccnc21
